# The source made the active and inactive calls. The rule behind the calls is not given here.
# How the values were obtained:
# [1] = test system: HepG2; experiment: Induction of apoptosis in human HepG2 cells assessed as increase in Bax level after 24 hrs by Western blot analysis; format: functional, cell-based
# Procedure, shortened: (§1)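 HepG2 cells grown to 80–90% confluence, then kept 12 h in 0.1% FCS RPMI 1640. Exposed 24 h at 5, 10 or 20 µM. Cell extracts run on SDS-polyacrylamide gels, transferred to nitrocellulose and probed with primary antibodies against cytochrome c, Bax, Bcl-2, caspase-9, caspase-3 and cleaved PARP.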
# [2] = test system: HepG2; experiment: Induction of apoptosis in human HepG2 cells assessed as early apoptotic cells at 10 uM after 12 hrs by flow cytometry (reference value: 2.1 %); format: functional
# Procedure, shortened: (§2)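 HepG2 cells treated 12 h at 10 or 20 µM, with untreated control. Stained with annexin V-FITC plus PI for 30 min at 25 °C in the dark. Quadrant percentages read by flow cytometry.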
# [3] = test system: HepG2; experiment: Cytotoxicity against human HepG2 cells after 48 hrs by MTT assay; format: functional, cell-based; conditions: HepG2, 48 h
# Procedure, shortened: (§3)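 Cells grown in medium with 10% heat-inactivated FBS, 5% CO2, 37 °C. Compounds given in medium with 1% DMSO at 1.25–20 graded concentrations; 1% DMSO medium served as control. MTT (5 mg/mL) added, formazan dissolved in DMSO, absorbance read at 570/630 nm. Survival expressed relative to negative control. IC50 by Bliss method (n=5), at least three independent experiments, mean ± SD.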
# [4] = test system: HepG2; experiment: Induction of apoptosis in human HepG2 cells assessed as caspase-3 expression at 20 uM by qRT-PCR analysis; format: functional, cell-based; conditions: TDE = time-dependent effect
# Procedure, shortened: (§4)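 Total RNA extracted from HepG2 cells […]. Transcripts quantified by real-time RT-PCR, with Ct values normalized to actin by the ΔCt method. Run in triplicate per group.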
# [5] = test system: HeLa; experiment: Cytotoxicity against human HeLa cells after 48 hrs by MTT assay; format: functional, cell-based; procedure, shortened: as §3
# [6] = test system: HepG2; experiment: Induction of apoptosis in human HepG2 cells assessed as decrease in Bcl-2 level after 24 hrs by Western blot analysis; format: functional, cell-based; procedure, shortened: as §1
# [7] = test system: HepG2; experiment: Induction of apoptosis in human HepG2 cells assessed as increase in caspase-9 level at 5 to 20 uM after 24 hrs by Western blot analysis; format: functional, cell-based; procedure, shortened: as §1
# [8] = test system: HepG2; experiment: Cell cycle arrest in human HepG2 cells assessed as accumulation at G1 phase at 20 uM after 24 hrs using propidium iodide staining by flow cytometry (reference value: 41.51 %); format: functional
# [9] = test system: HUVEC; experiment: Cytotoxicity against human HUVEC cells after 48 hrs by MTT assay; format: cell-based; procedure, shortened: as §3
# [10] = test system: HepG2; experiment: Induction of apoptosis in human HepG2 cells assessed as change in membrane integrity using acridine orange/ethidium bromide staining at 20 uM after 12 to 24 hrs by fluorescence microscopy; format: functional, cell-based
# Procedure, shortened: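 HepG2 cells on coverslips treated with 20 µM in medium with 10% FBS for 12 or 24 h, with untreated 24 h control. Stained with AO/EB and examined by fluorescence microscopy: green = live, green-yellow = early apoptotic, orange = late apoptotic or necrotic.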
# [11] = test system: HepG2; experiment: Cell cycle arrest in human HepG2 cells assessed as accumulation at G2 phase at 20 uM after 12 hrs using propidium iodide staining by flow cytometry (reference value: 6.20 %); format: functional
# [12] = Cytotoxicity against human SMMC-7404 cells after 48 hrs by MTT assay; format: functional, cell-based; conditions: SMMC-7404, 48 h; procedure, shortened: as §3
# [13] = test system: MGC-803; experiment: Cytotoxicity against human MGC803 cells after 48 hrs by MTT assay; format: functional, cell-based; conditions: MGC-803, 48 h; procedure, shortened: as §3
# [14] = test system: HepG2; experiment: Cell cycle arrest in human HepG2 cells assessed as accumulation at G1 phase at 20 uM after 12 hrs using propidium iodide staining by flow cytometry (reference value: 41.51 %); format: functional
# [15] = test system: HepG2; experiment: Cell cycle arrest in human HepG2 cells assessed as accumulation at G2 phase at 20 uM after 24 hrs using propidium iodide staining by flow cytometry (reference value: 6.20 %); format: functional
# [16] = test system: HepG2; experiment: Induction of apoptosis in human HepG2 cells assessed as necrotic cells at 20 uM after 12 hrs by flow cytometry (reference value: 2.3 %); format: functional; procedure, shortened: as §2
# [17] = test system: HepG2; experiment: Induction of apoptosis in human HepG2 cells assessed as condensation of nucleus using hoechst staining at 20 uM after 12 to 24 hrs by fluorescence microscopy; format: functional, cell-based
# Procedure, shortened: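 HepG2 cells on coverslips treated at 20 µM for 12 or 24 h, with untreated 24 h control. Fixed in 4% paraformaldehyde for 10 min, then stained with Hoechst 33258 for 5 min. Nuclei viewed by fluorescence microscopy at 350 nm excitation and 460 nm emission.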
# [18] = test system: HepG2; experiment: Induction of apoptosis in human HepG2 cells assessed as change in morphology at 20 uM after 12 to 24 hrs using JC-1 staining by fluorescence microscopy; format: functional, cell-based
# Procedure, shortened: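 HepG2 cells treated at 20 µM for 12 or 24 h, with untreated 24 h control. Incubated with JC-1 (5 µg/ml) at 37 °C for 20 min, rinsed in PBS. Green (515–545 nm) and red (570–600 nm) emission imaged by fluorescence microscopy; depolarization taken as a rise in green/red ratio.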
# [19] = test system: HepG2; experiment: Induction of apoptosis in human HepG2 cells assessed as necrotic cells at 10 uM after 12 hrs by flow cytometry (reference value: 2.3 %); format: functional; procedure, shortened: as §2
# [20] = test system: HepG2; experiment: Induction of apoptosis in human HepG2 cells assessed as late apoptotic cells at 20 uM after 12 hrs by flow cytometry (reference value: 6.9 %); format: functional; procedure, shortened: as §2
# [21] = test system: HepG2; experiment: Induction of apoptosis in human HepG2 cells assessed as caspase-8 expression at 20 uM by qRT-PCR analysis; format: functional, cell-based; conditions: TDE = time-dependent effect; procedure, shortened: as §4
# [22] = test system: HepG2; experiment: Cell cycle arrest in human HepG2 cells assessed as accumulation at S phase at 20 uM after 24 hrs using propidium iodide staining by flow cytometry (reference value: 52.28 %); format: functional
# [23] = test system: HepG2; experiment: Induction of apoptosis in human HepG2 cells after 12 hrs by flow cytometry; format: functional, cell-based; procedure, shortened: as §2
# [24] = test system: HepG2; experiment: Induction of apoptosis in human HepG2 cells assessed as generation of intracellular ROS at 20 uM after 12 to 24 hrs by fluorescence microscopy; format: functional, cell-based
# Procedure, shortened: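 HepG2 cells treated at 20 µM for 12 or 24 h, with untreated 24 h control. Loaded with 20 µM DCFH-DA in cell-free medium at 37 °C for 30 min in the dark, then washed in PBS. DCF fluorescence imaged by fluorescence microscopy at 485 nm excitation and 538 nm emission.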
# [25] = test system: HepG2; experiment: Induction of apoptosis in human HepG2 cells assessed as increase in caspase-3 level at 5 to 20 uM after 24 hrs by Western blot analysis; format: functional, cell-based; procedure, shortened: as §1
# [26] = test system: HepG2; experiment: Induction of apoptosis in human HepG2 cells assessed as early apoptotic cells at 20 uM after 12 hrs by flow cytometry (reference value: 2.1 %); format: functional; procedure, shortened: as §2
# [27] = test system: NCI-H460; experiment: Cytotoxicity against human NCI-H460 cells after 48 hrs by MTT assay; format: functional, cell-based; conditions: NCI-H460, 48 h; procedure, shortened: as §3
# [28] = test system: HepG2; experiment: Cell cycle arrest in human HepG2 cells assessed as accumulation at S phase at 20 uM after 12 hrs using propidium iodide staining by flow cytometry (reference value: 52.28 %); format: functional
# [29] = test system: HepG2; experiment: Induction of apoptosis in human HepG2 cells assessed as late apoptotic cells at 10 uM after 12 hrs by flow cytometry (reference value: 6.9 %); format: functional; procedure, shortened: as §2
# [30] = test system: HepG2; experiment: Induction of apoptosis in human HepG2 cells assessed as accumulation of cytochrome c in cytosol at 5 to 20 uM after 24 hrs by Western blot analysis; format: functional, cell-based; procedure, shortened: as §1
smiles,measurement,setting,value
C[C@H]1[C@H](C)CC[C@]2(C(=O)Nc3cccc(F)c3)CC[C@]3(C)C(=CC(=O)[C@@H]4[C@@]5(C)C[C@@H](O)[C@H](O)[C@@](C)(CO)[C@@H]5CC[C@]43C)[C@H]12,Activity,[1],Dose-dependent effect
same,Activity,[2],7.2%
same,IC50,[3],5.97 µM
same,Activity,[4],tde
same,IC50,[5],28.2 µM
same,Activity,[6],Dose-dependent effect
same,Activity,[7],Active
same,Activity,[8],65.58%
same,IC50,[9],> 100 µM
same,Activity,[10],Active
same,Activity,[11],6.09%
same,IC50,[12],14.1 µM
same,IC50,[13],14.3 µM
same,Activity,[14],55.29%
same,Activity,[15],5.56%
same,Activity,[16],2.6%
same,Activity,[17],Active
same,Activity,[18],Active
same,Activity,[19],2.2%
same,Activity,[20],9%
same,Activity,[21],tde
same,Activity,[22],28.86%
same,Activity,[23],Dose-dependent effect
same,Activity,[24],Active
same,Activity,[25],Active
same,Activity,[26],25%
same,IC50,[27],23.6 µM
same,Activity,[28],38.62%
same,Activity,[29],6.6%
same,Activity,[30],Active
